Experimental findings from ChEMBL document CHEMBL1144690, “Isolation of cytotoxic metabolites from targeted peruvian amazonian medicinal plants” (2008) are described below.

≈ marks a conversion by molar mass, not a printed value. Calls of active or inactive are those of the source. The rule behind the calls is not given here. Some results are limits rather than exact numbers.

One assay relates to NCI-H460. The experiment in a line: Cytotoxicity against human H460 cells. Type of assay: functional. Put shortly:
(§1)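 Cells in 96-well plates exposed to serial dilutions of test sample (maximum 62.5 µg/mL for crude extract and fractions) or solvent-dilution controls for 48 h at 37 °C. Growth measured colorimetrically by sulforhodamine B staining, with percent inhibition taken against controls. GI50 is the concentration giving 50% absorbance reduction versus solvent controls, obtained by linear regression.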

Another assay concerns ME-180. The experiment in a line: Cytotoxicity against human ME180 cells. Type of assay: functional. An outline of the steps:
as §1

Another assay deals with DU-145. The experiment in a line: Cytotoxicity against human DU145 cells. Type of assay: functional. An outline of the steps: as §1
In the next assay the test system is MCF7. The experiment in a line: Cytotoxicity against human MCF7 cells. It counts as functional. Put shortly:
as §1

The subject of the next assay is M14. The experiment in a line: Cytotoxicity against human M14 cells. Type of assay: functional. An outline of the steps:
as §1

The next assay concerns HT-29. The experiment in a line: Cytotoxicity against human HT29 cells. It counts as functional. An outline of the steps:
as §1

The test system of another assay is PC-3. The experiment in a line: Cytotoxicity against human PC3 cells. Type of assay: functional. An outline of the steps: as §1
Another assay has as its system K562. The experiment in a line: Cytotoxicity against human K562 cells. Type of assay: functional. An outline of the steps: as §1
In the next assay the test system is Vero. The experiment in a line: Cytotoxicity against african green monkey Vero cells. Type of assay: functional. The settings on record: Chlorocebus sabaeus. Put shortly:
as §1

Assay [1] concerns Mycobacterium tuberculosis. The experiment in a line: Antimicrobial activity against Mycobacterium tuberculosis H37Rv at 25 ug/ml. It counts as functional, organism-based.
Assay [2] relates to Mycobacterium tuberculosis. The experiment in a line: Antimicrobial activity against Mycobacterium tuberculosis H37Rv. It counts as functional. An outline of the steps: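 Tetrazolium microplate assay (TEMA) run in vitro against the drug-sensitive M. tuberculosis H37Rv strain.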

As usually defined, the GI50 is the concentration at which growth is held to half of that of the control. Regarding `Cc1cc(O)c2c(c1)C(=O)c1cccc(O)c1C2=O` [CHRYSOPHANOL], the GI50 in the assay on NCI-H460, in the assay with ME-180, in the assay with DU-145, in the assay with MCF7, with M14 and in the assay with HT-29 was greater than 62.5 µg/mL each time. Moreover, the GI50 in the assay on PC-3, with K562 and in the assay with Vero was greater than 62.5 µg/mL throughout. Besides, in [1], the result was inactive.
For the molecule `Cc1cc(O)c2c(c1)C(=O)c1ccc(O)c(O)c1C2=O`, the GI50 stood at 4.8 µg/mL (≈ 17.8 µM) in the assay with NCI-H460; 13.2 µg/mL (≈ 48.8 µM) in the assay with ME-180; 7.9 µg/mL (≈ 29.2 µM) in the assay with DU-145; 7.3 µg/mL (≈ 27 µM) in the assay with MCF7; 13.6 µg/mL (≈ 50.3 µM) with M14; 6.5 µg/mL (≈ 24.1 µM) with HT-29. The results for the GI50 with PC-3 and in the assay on K562 were 8.7 µg/mL (≈ 32.2 µM) and 12.5 µg/mL (≈ 46.3 µM), respectively. Besides, in [1], the outcome was inactive.
Consider `C[C@]12C=C[C@@]3(CC[C@H]4[C@@](C)(CCC[C@@]4(C)C(=O)O)[C@@H]3CC1)C2` [MONOGINOIC ACID], for which the GI50 in the assay on K562 is greater than 62.5 µg/mL.
Turning to `COc1cc(O)cc(O)c1C(=O)CCc1ccc2c(c1)OCO2`, the GI50 is 27.4 µg/mL (≈ 86.6 µM) in the assay with NCI-H460; 22.4 µg/mL (≈ 70.8 µM) in the assay with DU-145; 18.9 µg/mL (≈ 59.8 µM) in the assay with MCF7; 23.4 µg/mL (≈ 74 µM) in the assay with M14; 27.6 µg/mL (≈ 87.3 µM) in the assay on HT-29; 24.5 µg/mL (≈ 77.5 µM) in the assay with PC-3. Also, the GI50 stood at 8.4 µg/mL (≈ 26.6 µM) in the assay with K562 and 28.4 µg/mL (≈ 89.8 µM) with Vero. The outcome in assay [1] was inactive.
For `COc1ccc(CCC(=O)c2c(O)cc(O)cc2OC)cc1`, the GI50 stood at 44.7 µg/mL (≈ 148 µM) in the assay with NCI-H460; 41.7 µg/mL (≈ 138 µM) with DU-145; 22.9 µg/mL (≈ 75.7 µM) in the assay with MCF7; 40.3 µg/mL (≈ 133 µM) in the assay with M14; 35.5 µg/mL (≈ 117 µM) in the assay with HT-29; 46.3 µg/mL (≈ 153 µM) in the assay on PC-3. For the same molecule, the GI50 in the assay with K562 turned out to be 7.4 µg/mL (≈ 24.5 µM); in the assay with Vero it was 40.4 µg/mL (≈ 134 µM). Besides, the outcome in assay [1] was inactive.
`C=C(C)[C@@H]1CC[C@]2(C(=O)O)CC[C@]3(C)[C@H](CC[C@@H]4[C@@]5(C)CC[C@H](O)C(C)(C)[C@@H]5CC[C@]43C)[C@@H]12` [BETULINIC ACID]: the GI50 is 29.7 µg/mL (≈ 65 µM) in the assay on NCI-H460; 27.8 µg/mL (≈ 60.9 µM) in the assay on ME-180; 35.3 µg/mL (≈ 77.3 µM) with DU-145; greater than 62.5 µg/mL in the assay on MCF7; 32.6 µg/mL (≈ 71.4 µM) in the assay with M14; 30.9 µg/mL (≈ 67.7 µM) in the assay on HT-29. In addition, the concentration for 50% growth inhibition (GI50) in the assay with PC-3 worked out at 31.3 µg/mL (≈ 68.5 µM); in the assay with K562, 10.8 µg/mL (≈ 23.6 µM); with Vero, 30.6 µg/mL (≈ 67 µM). Also, the outcome in assay [1] was inactive.
As usually defined, the MIC is the least concentration at which growth counts as inhibited. For the molecule `C/C=C1/CN2CC[C@@]34c5ccccc5N5/C=C6/[C@H]7C[C@@H]8N(CC[C@@]89c8ccccc8N(/C=C(/[C@H]1C[C@H]23)[C@H]54)[C@@H]69)C/C7=C/C` [BISNORDIHYDROTOXIFERINE], the GI50 was 1.6 µg/mL (≈ 2.89 µM) with NCI-H460; 1.9 µg/mL (≈ 3.44 µM) in the assay on ME-180; 4.5 µg/mL (≈ 8.14 µM) in the assay on DU-145; 2 µg/mL (≈ 3.62 µM) with MCF7; 1.6 µg/mL (≈ 2.89 µM) in the assay on M14; greater than 1 µg/mL in the assay on HT-29. The GI50 in the assay with PC-3 is 2.1 µg/mL (≈ 3.8 µM); in the assay with K562, less than 1 µg/mL; in the assay with Vero, 2.7 µg/mL (≈ 4.88 µM). Further, the MIC in assay [2] stood at 12.5 µg/mL (≈ 22.6 µM).
The molecule `CCCCCCCCCCCCCC(=O)O[C@@H]1[C@@H](C)[C@@]2(O)[C@@H](C=C(CO)C[C@]3(O)C(=O)C(C)=C[C@@H]23)[C@@H]2C(C)(C)[C@]12OC(C)=O` [PHORBOL MYRISTATE ACETATE] came in with a concentration for 50% growth inhibition (GI50) in the assay on K562 of 0.00012 µg/mL.
